In general, inhibition in vivo refers to the share of the control response that was lost under treatment. A word on the inhibition: it is the share of the control response that was lost under treatment.

Common to all, as to assay type: functional
Test [1] relates to Rattus norvegicus. The test can be described thus: Antiinflammatory activity in Wistar albino rat assessed as inhibition of carrageenan-induced paw edema dosed at 20 mg/kg in plantar region of paw administered 30 mins before carrageenan challenge measured 0.5 hrs post carrageenan-induced inflammation. Summed up:
(§1)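 Wistar albino rats of either sex, 180–250 g, fasted 12 h before and during testing. Test compounds at 20 mg/kg given 30 min before carrageenan (0.1 mL of 1% w/v) injected into the plantar paw; diclofenac 20 mg/kg as reference. Paw volume by plethysmography at 30–180 min. % inhibition = (1 − Vt/Vc) × 100 against control edema; mean ± SEM, n = 6.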
For orientation: In the carrageenan paw model, swelling and tenderness develop within hours.

Test [2] in a line: Free radical scavenging activity assessed as inhibition of nitric oxide generation at 100 ug.
In test [3] the test system is Rattus norvegicus. The test can be described thus: Antiinflammatory activity in Wistar albino rat assessed as inhibition of carrageenan-induced paw edema dosed at 20 mg/kg in plantar region of paw administered 30 mins before carrageenan challenge measured 1 hr post carrageenan-induced inflammation. Summed up:
as §1

The nature of test [4]: Free radical scavenging activity assessed as inhibition of DPPH radical generation at 25 ug. Summed up:
(§2)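 Brand-Williams method: 1 mL sample at […] per mL mixed with 2 mL of 0.2 mM methanolic DPPH. Stood 30 min at room temperature, then absorbance read at 517 nm. % scavenging calculated relative to 0.2 mM DPPH control without sample.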
On the technique in general: Loss of DPPH colour is used to gauge radical scavenging.

Test [5] concerns Rattus norvegicus. The test can be described thus: Antiinflammatory activity in Wistar albino rat assessed as inhibition of carrageenan-induced paw edema dosed at 20 mg/kg in plantar region of paw administered 30 mins before carrageenan challenge measured 1.5 hrs post carrageenan-induced inflammation. Summed up: as §1
Test [6] is described as follows: Free radical scavenging activity assessed as inhibition of superoxide anion generation at 100 ug.
Test [7] can be described thus: Free radical scavenging activity assessed as inhibition of DPPH radical generation at 100 ug. Put shortly:
as §2

Test [8] relates to Rattus norvegicus. The test can be described thus: Antiinflammatory activity in Wistar albino rat assessed as inhibition of carrageenan-induced paw edema dosed at 20 mg/kg in plantar region of paw administered 30 mins before carrageenan challenge measured 2 hrs post carrageenan-induced inflammation. Put shortly:
as §1

Test [9] relates to Rattus norvegicus. The test can be described thus: Antiinflammatory activity in Wistar albino rat assessed as inhibition of carrageenan-induced paw edema dosed at 20 mg/kg in plantar region of paw administered 30 mins before carrageenan challenge measured 2.5 hrs post carrageenan-induced inflammation. Summed up:
as §1

The test system of test [10] is Mus musculus. The test can be described thus: Analgesic activity in Swiss albino mouse assessed as increase in reaction time at 10 mg/kg, ip measured 30 mins post dose by tail immersion method. The settings on record: route intraperitoneal. Put shortly: (§3)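 Tail immersion in Swiss albino mice, 6 per group, heat as pain source. Tail tip dipped in a thermostatic bath held at 55 °C. Basal reaction time noted before treatment. Test compounds at 10 mg/kg i.p., with pentazocine as reference. Reaction time read at 30, 60 and 90 min, given as mean ± SEM with % increase over basal.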

The subject of test [11] is Mus musculus. The test can be described thus: Analgesic activity in Swiss albino mouse assessed as increase in reaction time at 10 mg/kg, ip measured 60 mins post dose by tail immersion method. The settings on record: route intraperitoneal. Summed up: as §3
Test [12] can be described thus: Free radical scavenging activity assessed as inhibition of DPPH radical generation at 50 ug. Put shortly: as §2
The subject of test [13] is Mus musculus. The test can be described thus: Analgesic activity in Swiss albino mouse assessed as increase in reaction time at 10 mg/kg, ip measured 90 mins post dose by tail immersion method. The settings on record: route intraperitoneal. Summed up:
as §3

A short description of test [14]: Free radical scavenging activity assessed as inhibition of hydroxyl radical generation at 100 ug by Fenton reaction method.
Test [15] deals with Rattus norvegicus. The test can be described thus: Antiinflammatory activity in Wistar albino rat assessed as inhibition of carrageenan-induced paw edema dosed at 20 mg/kg in plantar region of paw administered 30 mins before carrageenan challenge measured 3 hrs post carrageenan-induced inflammation. Summed up:
as §1

With `Brc1ccc([C@H]2CC(c3ccccc3)=NN2c2ncc(Br)cn2)cc1`, the inhibition in vivo at 20 mg/kg with Rattus norvegicus [1] came to 64%; in the test with Rattus norvegicus [3] it was 68%; in the test on Rattus norvegicus [5], 74%; with Rattus norvegicus [8], 74%; in the test with Rattus norvegicus [9], 78%; in the test on Rattus norvegicus [15], 76%. Also, the inhibition in test [2] turned out to be 47.6%; in [4] it was 65.4%; in [6], 62.1%; in [7], 93.4%; in test [12], 79.6%; in [14] it was 86.8%. For the same molecule, the Activity with Mus musculus [10] stood at 25.76%; with Mus musculus [11] it was 62.01%; in the test on Mus musculus [13] it was 59.39%.
Consider `COc1ccc([C@H]2CC(c3ccc(Cl)cc3)=NN2c2ncc(Br)cn2)cc1`, for which the inhibition in vivo at 20 mg/kg was 58% with Rattus norvegicus [1]; 62% with Rattus norvegicus [3]; 64% in the test on Rattus norvegicus [5]; 70% in the test on Rattus norvegicus [8]; 69% in the test with Rattus norvegicus [9]; 73% in the test on Rattus norvegicus [15]. Also, the inhibition in test [2] came to 46.2%; in test [4], 68.5%; in test [6] it was 58.7%; in [7] it was 89.8%; in [12], 79.4%; in [14], 81.6%. The Activity is on record as 28.97% with Mus musculus [10], 39.25% in the test on Mus musculus [11] and 71.96% with Mus musculus [13].
Consider `Clc1ccc(C2=NN(c3ncc(Br)cn3)[C@@H](c3ccc(Cl)cc3)C2)cc1`, for which the inhibition in [2] turned out to be 31.4%; in test [4], 54.5%; in test [6] it was 38.6%; in [7], 78.3%; in [12], 69.2%; in test [14], 69.4%.
Consider `Clc1ccc([C@H]2CC(c3ccccc3)=NN2c2ncc(Br)cn2)cc1`, for which the inhibition in vivo at 20 mg/kg in the test on Rattus norvegicus [1] is 61%; with Rattus norvegicus [3], 70%; in the test on Rattus norvegicus [5], 71%; with Rattus norvegicus [8] it was 76%; with Rattus norvegicus [9], 72%; in the test with Rattus norvegicus [15] it was 78%. For the same molecule, the inhibition was 43.3% in test [2]; 60.1% in test [4]; 60% in test [6]; 93.5% in [7]; 78.1% in [12]; 87.9% in test [14]. The Activity in the test with Mus musculus [10] is on record as 29.71%; in the test on Mus musculus [11], 72.16%; with Mus musculus [13], 78.31%.
In the case of `Cc1cc(C(C)(C)C)c(O)c(C(C)(C)C)c1`, the inhibition in test [2] is 43.2%; in [4] it was 65.9%; in test [6], 64%; in test [7], 93.2%; in test [12] it was 79.4%; in test [14], 87%.
`Clc1ccc(C2=NN(c3ncc(Br)cn3)[C@@H](c3ccccc3)C2)cc1`: the inhibition in vivo at 20 mg/kg in the test with Rattus norvegicus [1] came out at 60%; in the test with Rattus norvegicus [3] it was 71%; in the test with Rattus norvegicus [5], 71%; with Rattus norvegicus [8] it was 73%; in the test on Rattus norvegicus [9] it was 70%; with Rattus norvegicus [15], 75%. Also, the inhibition in [2] is 39.1%; in [4] it was 62.7%; in test [6], 42.6%; in test [7] it was 90.5%; in test [12] it was 76.5%; in [14], 82.6%. Besides, the Activity in the test on Mus musculus [10] came to 37.62%; with Mus musculus [11], 70.79%; in the test with Mus musculus [13], 84.65%.
For the molecule `Clc1ccc([C@H]2CC(c3ccc(Br)cc3)=NN2c2ncc(Br)cn2)cc1`, the inhibition in test [2] was 40.2%; in test [4] it was 56.8%; in test [6] it was 38.9%; in test [7] it was 78.9%; in test [12], 68.2%; in [14], 66.3%.
For `Cc1ccc([C@H]2CC(c3ccc(Cl)cc3)=NN2c2ncc(Br)cn2)cc1`, the inhibition stood at 38.1% in test [2]; 54.4% in [4]; 43.8% in test [6]; 80% in test [7]; 71.8% in test [12]; 63.2% in test [14].
Take `Cc1ccc([C@H]2CC(c3ccccc3)=NN2c2ncc(Br)cn2)cc1`: the inhibition in vivo at 20 mg/kg in the test on Rattus norvegicus [1] stood at 63%; in the test with Rattus norvegicus [3], 68%; with Rattus norvegicus [5] it was 71%; in the test on Rattus norvegicus [8], 69%; with Rattus norvegicus [9], 72%; with Rattus norvegicus [15] it was 79%. Also, the inhibition in test [2] turned out to be 56.1%; in test [4], 67.5%; in test [6], 59.1%; in [7], 94.1%; in test [12], 79.2%; in test [14], 89.1%. Moreover, the Activity is 16.51% in the test on Mus musculus [10], 73.66% in the test with Mus musculus [11] and 65.63% in the test on Mus musculus [13].
In the case of `O=C(O)Cc1ccccc1Nc1c(Cl)cccc1Cl` [DICLOFENAC], the inhibition in vivo at 20 mg/kg in the test with Rattus norvegicus [1] is 61%; in the test with Rattus norvegicus [3], 69%; in the test on Rattus norvegicus [5], 67%; in the test with Rattus norvegicus [8], 78%; with Rattus norvegicus [9], 71%; in the test with Rattus norvegicus [15] it was 80%.
Turning to `Cc1ccc([C@H]2CC(c3ccc(Br)cc3)=NN2c2ncc(Br)cn2)cc1`, the inhibition came to 33.7% in [2]; 55.3% in [4]; 50.2% in [6]; 69.3% in test [7]; 66.3% in test [12]; 71.5% in test [14].
In the case of `O=[N+]([O-])c1ccc([C@H]2CC(c3ccccc3)=NN2c2ncc(Br)cn2)cc1`, the inhibition in [2] worked out at 32.1%; in [4] it was 54.5%; in [6] it was 42.2%; in [7], 75.6%; in test [12], 64.7%; in test [14] it was 79.2%.
Take `Brc1ccc(C2=NN(c3ncc(Br)cn3)[C@@H](c3ccc(Br)cc3)C2)cc1`: the inhibition in test [2] was 23.8%; in test [4] it was 51.5%; in test [6], 52.5%; in [7], 78.2%; in test [12], 69.7%; in [14], 71.4%.
`CC(C)=CCN1CC[C@@]2(C)c3cc(O)ccc3C[C@@H]1[C@@H]2C` (relative stereo): the Activity was 25.7% with Mus musculus [10], 45.79% in the test with Mus musculus [11] and 67.28% with Mus musculus [13].
Regarding `Clc1ccc(C2=NN(c3ncc(Br)cn3)[C@@H](c3ccc(Br)cc3)C2)cc1`, the inhibition in [2] is 38.1%; in [4], 52.2%; in test [6], 24.6%; in test [7], 78.5%; in test [12], 67.3%; in test [14], 70.6%.

The record behind these values is ChEMBL document CHEMBL2062410, “Synthesis, characterization and pharmacological study of 4,5-dihydropyrazolines carrying pyrimidine moiety” (2012).
